In brackets after ≈: the same amount, converted by molar mass.
Assays:
Type in all cases: functional
[1] = system: Mycobacteroides abscessus; assay: Antimicrobial activity against Mycobacterium abscessus isolate MAB30 at day 3 by broth microdilution method; details: isolate MAB30, 72 h
Procedure, shortened: (§1)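 Clarithromycin MIC by CLSI-conforming broth microdilution. Before testing, cultures were preincubated for 3 days, either in medium alone or in clarithromycin or erythromycin (tested range 0.01–1 μg/ml). Preincubation ran for at least two generations, judged by turbidity increase. Plates were read on day 3 and on extended incubation at days 5 to 14.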

[2] = system: Mycobacteroides abscessus; assay: Antimicrobial activity against Mycobacterium abscessus isolate MC879-2 at day 3 preincubated with 0.1 ug/ml for 3 days by broth microdilution method
[3] = system: Mycolicibacterium smegmatis; assay: Antimicrobial activity against Mycobacterium smegmatis transformed with erm allele Mycobacterium abscessus isolate MC1028 preincubated with 2 ug/ml erythromycin for 20 to 24 hrs by broth microdilution method
[4] = system: Mycobacteroides abscessus; assay: Antimicrobial activity against Mycobacterium abscessus isolate MC879-2 at day 5 by broth microdilution method; details: isolate MC879-2, 120 h
[5] = system: Mycolicibacterium smegmatis; assay: Antimicrobial activity against Mycobacterium smegmatis transformed with erm allele Mycobacterium abscessus isolate MC720 by broth microdilution method
[6] = system: Mycobacteroides abscessus; assay: Antimicrobial activity against Mycobacterium abscessus isolate MC723 at day 3 preincubated with 0.1 ug/ml erythromycin for 3 days by broth microdilution method
Procedure, shortened: (§2)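 Clarithromycin MIC by broth microdilution following CLSI guidelines. Before testing, organisms were preincubated for 3 days in medium alone or in clarithromycin or erythromycin (0.01–1 μg/ml), long enough for at least two generations judged by turbidity increase. MICs were read on day 3 and again on extended incubation out to day 14.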

[7] = system: Mycobacteroides abscessus; assay: Antimicrobial activity against Mycobacterium abscessus isolate MC879 at day 5 by broth microdilution method; details: isolate MC879, 120 h
Procedure, shortened: (§3)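 Clarithromycin MIC by broth microdilution following CLSI guidelines. Organisms were preincubated […], for 3 days before the assay. This allowed at least two generations, judged by the rise in turbidity. The MIC was read at the stated day, with incubation extended from day 3 to as long as 14 days.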

[8] = system: Mycobacteroides abscessus; assay: Antimicrobial activity against Mycobacterium abscessus isolate MC719 at day 5 preincubated with 0.1 ug/ml erythromycin for 3 days by broth microdilution method
Procedure, shortened: (§4)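 Clinical M. abscessus isolates were preincubated for 3 days, either in medium alone or in clarithromycin or erythromycin at 0.01 to 1 μg/ml, allowing at least two generations of growth judged by turbidity. The clarithromycin MIC was then determined by CLSI-conforming broth microdilution, with plates read on day 3 and on extended incubation (days 5 to 14).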

[9] = system: Mycobacteroides abscessus; assay: Antimicrobial activity against Mycobacterium abscessus isolate MC1082 at day 5 by broth microdilution method; details: isolate MC1082, 120 h; procedure, shortened: as §1
[10] = system: Mycobacteroides abscessus; assay: Antimicrobial activity against Mycobacterium abscessus isolate MC1082 at day 7 preincubated with 0.1 ug/ml for 3 days by broth microdilution method; procedure, shortened: as §1
[11] = system: Mycobacteroides abscessus; assay: Antimicrobial activity against Mycobacterium abscessus isolate MC879-2 at day 3 preincubated with 0.1 ug/ml erythromycin for 3 days by broth microdilution method
[12] = system: Mycobacteroides abscessus; assay: Antimicrobial activity against Mycobacterium abscessus isolate MC724 at day 5 preincubated with 0.1 ug/ml for 3 days by broth microdilution method; procedure, shortened: as §4
[13] = system: Mycobacteroides abscessus; assay: Antimicrobial activity against Mycobacterium abscessus isolate MAB30 at day 9 preincubated with 0.1 ug/ml for 3 days by broth microdilution method; procedure, shortened: as §1
[14] = system: Mycobacteroides abscessus; assay: Antimicrobial activity against Mycobacterium abscessus isolate MAB30 at day 7 preincubated with 0.1 ug/ml for 3 days by broth microdilution method; procedure, shortened: as §1
[15] = system: Mycobacteroides abscessus; assay: Antimicrobial activity against Mycobacterium abscessus isolate MC723 at day 9 by broth microdilution method; details: isolate MC723, 216 h; procedure, shortened: as §2
[16] = system: Mycobacteroides abscessus; assay: Antimicrobial activity against Mycobacterium abscessus isolate MC719 at day 3 preincubated with 0.1 ug/ml for 3 days by broth microdilution method; procedure, shortened: as §2
[17] = system: Mycobacteroides abscessus; assay: Antimicrobial activity against Mycobacterium abscessus isolate MAB30 at day 3 preincubated with 0.1 ug/ml erythromycin for 3 days by broth microdilution method; procedure, shortened: as §1
[18] = system: Mycobacteroides abscessus; assay: Antimicrobial activity against Mycobacterium abscessus isolate MAB30 at day 7 by broth microdilution method; details: isolate MAB30, 168 h; procedure, shortened: as §1
[19] = system: Mycobacteroides abscessus; assay: Antimicrobial activity against Mycobacterium abscessus isolate MC719 at day 9 by broth microdilution method; details: isolate MC719, 216 h; procedure, shortened: as §2
[20] = system: Mycobacteroides abscessus; assay: Antimicrobial activity against Mycobacterium abscessus isolate MC719 at day 14 by broth microdilution method; details: isolate MC719, 336 h; procedure, shortened: as §2
[21] = system: Mycobacteroides abscessus; assay: Antimicrobial activity against Mycobacterium abscessus isolate MC723 at day 9 preincubated with 0.1 ug/ml erythromycin for 3 days by broth microdilution method; procedure, shortened: as §2
[22] = system: Mycobacteroides abscessus; assay: Antimicrobial activity against Mycobacterium abscessus isolate MC720 at day 9 preincubated with 0.1 ug/ml for 3 days by broth microdilution method; procedure, shortened: as §2
[23] = system: Mycolicibacterium smegmatis; assay: Antimicrobial activity against Mycobacterium smegmatis transformed with erm allele Mycobacterium abscessus isolate MAB30 by broth microdilution method
[24] = system: Mycobacteroides abscessus; assay: Antimicrobial activity against Mycobacterium abscessus isolate MC879 on day 10 by broth microdilution method; details: isolate MC879, 240 h
[25] = system: Mycobacteroides abscessus; assay: Antimicrobial activity against Mycobacterium abscessus isolate MC720 at day 5 preincubated with 0.1 ug/ml for 3 days by broth microdilution method; procedure, shortened: as §4
[26] = system: Mycobacteroides abscessus; assay: Antimicrobial activity against Mycobacterium abscessus isolate MC724 at day 14 preincubated with 0.1 ug/ml erythromycin for 3 days by broth microdilution method; procedure, shortened: as §2
[27] = system: Mycobacteroides abscessus; assay: Antimicrobial activity against Mycobacterium abscessus isolate MC879 at day 5 preincubated with 0.1 ug/ml erythromycin for 3 days by broth microdilution method; procedure, shortened: as §4
[28] = system: Mycobacteroides abscessus; assay: Antimicrobial activity against Mycobacterium abscessus isolate MC1082 at day 9 preincubated with 0.1 ug/ml erythromycin for 3 days by broth microdilution method; procedure, shortened: as §1
[29] = system: Mycobacteroides abscessus; assay: Antimicrobial activity against Mycobacterium abscessus isolate MC958 at day 9 preincubated with 0.1 ug/ml for 3 days by broth microdilution method
[30] = system: Mycobacteroides abscessus; assay: Antimicrobial activity against Mycobacterium abscessus isolate MC1028 at day 9 preincubated with 0.1 ug/ml for 3 days by broth microdilution method; procedure, shortened: as §1
[31] = system: Mycobacteroides abscessus; assay: Antimicrobial activity against Mycobacterium abscessus isolate MC879 at day 9 by broth microdilution method; details: isolate MC879, 216 h; procedure, shortened: as §3
[32] = system: Mycobacteroides abscessus; assay: Antimicrobial activity against Mycobacterium abscessus isolate MC879 at day 9 preincubated with 0.1 ug/ml for 3 days by broth microdilution method
Procedure, shortened: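 To test inducible resistance, cultures were preincubated for 3 days in clarithromycin or erythromycin, within 0.01–1 μg/ml. The period was set so cultures passed at least two generations, judged by turbidity increase. Clarithromycin MIC was then determined by CLSI-conforming broth microdilution and read on the stated day, from day 3 up to 14.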

[33] = system: Mycolicibacterium smegmatis; assay: Antimicrobial activity against Mycobacterium smegmatis transformed with erm allele Mycobacterium abscessus isolate MC879 by broth microdilution method
[34] = system: Mycobacteroides abscessus; assay: Antimicrobial activity against Mycobacterium abscessus isolate MC723 at day 7 preincubated with 0.1 ug/ml erythromycin for 3 days by broth microdilution method; procedure, shortened: as §2
[35] = system: Mycobacteroides abscessus; assay: Antimicrobial activity against Mycobacterium abscessus isolate MC1028 at day 5 preincubated with 0.1 ug/ml for 3 days by broth microdilution method; procedure, shortened: as §1
[36] = system: Mycobacteroides abscessus; assay: Antimicrobial activity against Mycobacterium abscessus isolate MC719 at day 5 by broth microdilution method; details: isolate MC719, 120 h; procedure, shortened: as §2

SMILES: CC[C@H]1OC(=O)[C@H](C)[C@@H](O[C@H]2C[C@@](C)(OC)[C@@H](O)[C@H](C)O2)[C@H](C)[C@@H](O[C@@H]2O[C@H](C)C[C@H](N(C)C)[C@H]2O)[C@](C)(OC)C[C@@H](C)C(=O)[C@H](C)[C@@H](O)[C@]1(C)O [CLARITHROMYCIN]
- MIC [1]: ≤ 0.5 µg/mL
- MIC [2]: > 32 µg/mL
- MIC [3]: ≤ 0.5 µg/mL
- MIC [4]: > 32 µg/mL
- MIC [5]: 2 µg/mL (≈ 2.67 µM)
- MIC [6]: ≤ 0.5 µg/mL
- MIC [7]: 1 µg/mL (≈ 1.34 µM)
- MIC [8]: 4 µg/mL
- MIC [9]: ≤ 0.5 µg/mL
- MIC [10]: ≤ 0.5 µg/mL
- MIC [11]: > 32 µg/mL
- MIC [12]: 4 µg/mL (≈ 5.35 µM)
- MIC [13]: ≤ 0.5 µg/mL
- MIC [14]: ≤ 0.5 µg/mL
- MIC [15]: > 32 µg/mL
- MIC [16]: ≤ 0.5 µg/mL
- MIC [17]: ≤ 0.5 µg/mL
- MIC [18]: ≤ 0.5 µg/mL
- MIC [19]: > 32 µg/mL
- MIC [20]: > 32 µg/mL
- MIC [21]: > 32 µg/mL
- MIC [22]: > 32 µg/mL
- MIC [23]: ≤ 0.5 µg/mL
- MIC [24]: 32 µg/mL (≈ 42.8 µM)
- MIC [25]: 4 µg/mL (≈ 5.35 µM)
- MIC [26]: > 32 µg/mL
- MIC [27]: 4 µg/mL
- MIC [28]: ≤ 0.5 µg/mL
- MIC [29]: > 32 µg/mL
- MIC [30]: ≤ 0.5 µg/mL
- MIC [31]: > 32 µg/mL
- MIC [32]: > 32 µg/mL
- MIC [33]: 2 µg/mL (≈ 2.67 µM)
- MIC [34]: > 32 µg/mL
- MIC [35]: ≤ 0.5 µg/mL
- MIC [36]: 1 µg/mL (≈ 1.34 µM)
